The subject of series [1] is Salmonella typhimurium. As to the kind of experiment: Mutagenic activity in Salmonella Typhimurium TA100 assessed as number of revertants after 44 hrs by Ames test in presence of rat liver S9 fraction. The conditions noted are these: salmonella enterica subsp. enterica serovar typhimurium, s9, 44 h. The format is toxicity, organism-based. The method in brief: (§1)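 Pre-incubation Ames method. Compound at 0.03, 0.06, 0.13, 0.25 or 0.5 mg in DMSO, mixed with 0.5 mL rat liver S9 mix (P450s plus NADPH-regenerating system) and 0.1 mL tester-strain culture. Shaken 30 min at 37 °C, then top agar added and poured onto minimal-glucose agar. Revertant colonies counted after 44 h at 37 °C. Duplicate plates, experiments repeated at least twice; mean of duplicates.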
In general terms: The Ames test uses bacterial strains that need an amino acid and regain growth without it when mutated back.

For series [2], the system named is Salmonella typhimurium. Put plainly: Mutagenic activity in Salmonella Typhimurium TA98 assessed as number of revertants after 44 hrs by Ames test in presence of rat liver S9 fraction. The format is toxicity, organism-based. To be noted: salmonella enterica subsp. enterica serovar typhimurium, s9, 44 h. In a few lines:
as §1

The subject of series [3] is Salmonella typhimurium. As to the kind of experiment: Mutagenic activity in Salmonella Typhimurium TA98 assessed as number of revertants after 44 hrs by Ames test. The format is toxicity, organism-based. To be noted: salmonella enterica subsp. enterica serovar typhimurium. In a few lines: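 Pre-incubation Ames method without metabolic activation. Compound at 0.03, 0.06, 0.13, 0.25 or 0.5 mg in DMSO, mixed with 0.5 mL 0.1 M sodium phosphate buffer (pH 7.4) and 0.1 mL tester-strain culture. Shaken 30 min at 37 °C, then plated in top agar on minimal-glucose agar. Colonies counted after 44 h at 37 °C. Duplicate plates, at least two experiments; mean of duplicates.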

Series [4] deals with Salmonella typhimurium. Put plainly: Cytotoxicity against Salmonella Typhimurium TA98. The format is organism-based. To be noted: salmonella enterica subsp. enterica serovar typhimurium.
Series [5] deals with Salmonella typhimurium. As to the kind of experiment: Cytotoxicity against Salmonella Typhimurium TA98 in presence of rat liver S9 fraction. The format is organism-based. To be noted: salmonella enterica subsp. enterica serovar typhimurium.

Structures are written as SMILES.

For the compound `CCOC(=O)CCN1C(=O)C2C(C1=O)C1c3ccccc3C2N1N=O` (stereo unspecified), the Activity result in the series with Salmonella typhimurium [1], in the series with Salmonella typhimurium [2] and with Salmonella typhimurium [3] was “Non-toxic” each time.
`COC(=O)C1C(C(=O)OC)C2c3ccccc3C1N2N=O` (stereo unspecified): the Activity entry in the series with Salmonella typhimurium [1], with Salmonella typhimurium [2] and in the series with Salmonella typhimurium [3] was “Non-toxic” in each case.
Turning to `O=NN1C2c3ccccc3C1C1C(=O)N(c3ccccc3)C(=O)C12` (stereo unspecified), the Activity entry is on record as “Non-toxic” with Salmonella typhimurium [1]; “Non-toxic” in the series with Salmonella typhimurium [2]; “Non-toxic” in the series on Salmonella typhimurium [3]; “Toxic” in the series on Salmonella typhimurium [4]; “Non-toxic” in the series on Salmonella typhimurium [5].
On to `O=NN1C2c3ccccc3C1C(C(F)(F)F)C2C(F)(F)F` (stereo unspecified), for which the Activity result with Salmonella typhimurium [1], with Salmonella typhimurium [2] and in the series with Salmonella typhimurium [3] was “Non-toxic” throughout.
Turning to `COC(=O)C1CC2c3ccccc3C1N2N=O` (stereo unspecified), the Activity result in the series on Salmonella typhimurium [1], in the series on Salmonella typhimurium [2] and in the series with Salmonella typhimurium [3] was “Non-toxic” each time.
As to `O=NN1C2CCC1c1ccccc12`, the Activity entry in the series with Salmonella typhimurium [1], with Salmonella typhimurium [2] and with Salmonella typhimurium [3] was “Non-toxic” in each case.
Consider `COc1cc2c(cc1OC)C1CCC2N1N=O`, for which the Activity result in the series with Salmonella typhimurium [1], in the series on Salmonella typhimurium [2] and in the series on Salmonella typhimurium [3] was “Toxic” in each case.
On to `O=NN1C2CCC1c1cc([N+](=O)[O-])ccc12` (stereo unspecified), for which the Activity entry with Salmonella typhimurium [1], in the series with Salmonella typhimurium [2] and with Salmonella typhimurium [3] was “Non-toxic” throughout.
Consider `O=NN1C2C=CC1c1cc([N+](=O)[O-])ccc12` (stereo unspecified), for which the Activity entry in the series with Salmonella typhimurium [1], in the series with Salmonella typhimurium [2] and with Salmonella typhimurium [3] was “Toxic” each time.
With `O=NN1C2CC(O)C1c1ccc([N+](=O)[O-])cc12` (stereo unspecified), the Activity entry with Salmonella typhimurium [1], in the series on Salmonella typhimurium [2] and in the series on Salmonella typhimurium [3] was “Toxic” each time.
Consider `O=NN1C2CC(O)C1c1ccccc12` (stereo unspecified), for which the Activity entry in the series with Salmonella typhimurium [1], in the series with Salmonella typhimurium [2] and in the series on Salmonella typhimurium [3] was “Non-toxic” each time.
For `O=NN1C2CCC1CC2`, the Activity result in the series with Salmonella typhimurium [1], in the series on Salmonella typhimurium [2] and with Salmonella typhimurium [3] was “Non-toxic” throughout.
On to `COC(=O)C1C(C(=O)OC)C2CCC1N2N=O` (stereo unspecified), for which the Activity entry with Salmonella typhimurium [1], in the series with Salmonella typhimurium [2] and in the series on Salmonella typhimurium [3] was “Non-toxic” throughout.
With `COCC12CCC(C(C(=O)OC)C1)N2N=O` (stereo unspecified), the Activity result in the series with Salmonella typhimurium [1], in the series on Salmonella typhimurium [2] and in the series with Salmonella typhimurium [3] was “Non-toxic” in each case.
For `COC(=O)C1CC2(COCc3ccccc3)CCC1N2N=O` (stereo unspecified), the Activity result with Salmonella typhimurium [1], in the series on Salmonella typhimurium [2] and in the series with Salmonella typhimurium [3] was “Non-toxic” each time.
Turning to `O=NN1Cc2ccccc2C1`, the figures for the Activity entry in the series on Salmonella typhimurium [1], with Salmonella typhimurium [2] and with Salmonella typhimurium [3] were “Toxic”, “Toxic” and “Non-toxic”, respectively.
Regarding `CN1C(=O)[C@@H]2C3c4ccccc4C([C@@H]2C1=O)N3N=O`, the Activity entry in the series on Salmonella typhimurium [1], in the series with Salmonella typhimurium [2] and in the series with Salmonella typhimurium [3] was “Non-toxic” throughout.
Regarding `O=NN1CCCC1`, the figures for the Activity result in the series with Salmonella typhimurium [1], with Salmonella typhimurium [2] and in the series with Salmonella typhimurium [3] were “Toxic”, “Toxic” and “Non-toxic”, respectively.

The record behind these values is ChEMBL document CHEMBL1764971, “7-azabicyclo[2.2.1]heptane as a structural motif to block mutagenicity of nitrosamines” (Bioorg Med Chem, 2011).
